Data published in ChEMBL document CHEMBL3217593, “A Bivalent Ligand Targeting the Putative Mu Opioid Receptor and Chemokine Receptor CCR5 Heterodimers: Binding Affinity versus Functional Activities” (Medchemcomm, 2013).
The source made the active and inactive calls. The rule behind the calls is not given here.

Assays:
[1] = target: C-C chemokine receptor type 5 (Macaca mulatta, UniProt P61813); assay: Displacement of [125I]-MIP-1alpha from CCR5 in rhesus monkey Chem-1 cell membranes after 120 mins by liquid scintillation counting analysis
[2] = target: T1, C-C chemokine receptor type 5 (Homo sapiens, UniProt P51681); assay: Antagonist activity at CCR5 in Gqi5 transfected human MOLT4 cells assessed as inhibition of RANTES-stimulated Ca2+ influx preincubated for 15 mins followed by […]; assay type: functional, cell-based, MOLT-4
How it was run: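 CCR5-MOLT-4 cells transfected with chimeric […]. Inhibition of RANTES-stimulated Ca2+ flux was measured. IC50 is the mean ± S.E.M. of three independent experiments.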
Target sequence in this assay (P51681 whole entry): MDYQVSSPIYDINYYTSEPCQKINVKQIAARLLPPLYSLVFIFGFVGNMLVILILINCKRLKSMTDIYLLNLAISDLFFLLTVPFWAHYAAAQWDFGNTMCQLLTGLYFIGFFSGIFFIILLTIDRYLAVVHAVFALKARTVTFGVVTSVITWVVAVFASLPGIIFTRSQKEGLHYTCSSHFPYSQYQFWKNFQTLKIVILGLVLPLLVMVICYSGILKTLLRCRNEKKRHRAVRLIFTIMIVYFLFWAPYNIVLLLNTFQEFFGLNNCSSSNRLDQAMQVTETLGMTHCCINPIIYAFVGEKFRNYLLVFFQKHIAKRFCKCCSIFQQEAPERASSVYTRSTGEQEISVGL

Homo sapiens = species: Homo sapiens; assay: Binding affinity to CCR5/MOR in human astrocytes assessed as inhibition of R5 HIV-1 SF162 infection by measuring Tat protein expression at 1.5 uM preincubated for 30 to 60 mins followed by viral infection measured after 18 hrs by luciferase reporter gene assay; assay type: cell-based
How it was run: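 Human astrocytes infected with R5 HIV-1 SF162. Infectivity was read as relative Tat protein expression by luciferase-based assay at 18 h post-infection. Tested at 1.5 μM after an initial dose-response study. Values are from three independent experiments, compared against uninfected and infected controls.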

[3] = target: CCR5/mu opioid receptor complex (Homo sapiens) (UniProt P51681+P35372); details: 100 nM
Chain of CCR5/mu opioid receptor complex (Homo sapiens) (P35372 whole entry, looked up): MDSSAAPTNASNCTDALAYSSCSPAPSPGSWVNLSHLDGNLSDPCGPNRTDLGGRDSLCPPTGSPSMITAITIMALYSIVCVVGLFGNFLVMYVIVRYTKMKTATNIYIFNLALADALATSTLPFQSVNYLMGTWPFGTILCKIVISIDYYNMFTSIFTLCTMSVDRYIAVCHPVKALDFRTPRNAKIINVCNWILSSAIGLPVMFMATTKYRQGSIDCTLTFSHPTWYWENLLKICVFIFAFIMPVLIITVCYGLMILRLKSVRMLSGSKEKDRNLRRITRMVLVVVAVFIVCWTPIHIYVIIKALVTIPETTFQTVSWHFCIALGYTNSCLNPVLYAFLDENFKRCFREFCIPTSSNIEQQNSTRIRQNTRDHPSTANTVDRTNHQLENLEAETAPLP
Chain of CCR5/mu opioid receptor complex (Homo sapiens) (P51681 whole entry, looked up): as the sequence (P51681 whole entry) above

Mu-type opioid receptor [4] = target: T2, Mu-type opioid receptor (Homo sapiens, UniProt P35372); assay: Displacement of [3H]-naloxone from human mu opioid receptor expressed in CHO cells after 1 hr; assay type: cell-based
T2 sequence (P35372 whole entry): as the sequence (P35372 whole entry, looked up) above
How it was run: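 Competitive binding in hMOR-expressing CHO cells with [3H]naloxone as radioligand. Ki is the mean ± S.E.M. of three independent experiments.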

Mu-type opioid receptor [5] = target: T2, Mu-type opioid receptor; assay: Agonist activity at human mu opioid receptor expressed in Gqi5 transfected CHO cells after 15 mins; assay type: cell-based
How it was run: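 hMOR-expressing CHO cells transfected with chimeric […] were tested for direct Ca2+ mobilization (agonist mode).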

Mu-type opioid receptor [6] = target: T2, Mu-type opioid receptor; assay: Antagonist activity at human mu opioid receptor expressed in Gqi5 transfected CHO cells assessed as inhibition of DAMGO-stimulated Ca2+ influx preincubated for 15 mins followed by DAMGO challenge; assay type: functional, cell-based
How it was run: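 hMOR-CHO cells transfected with chimeric […]. Inhibition of DAMGO-stimulated Ca2+ flux was measured. IC50 is the mean ± S.E.M. of three independent experiments.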

[7] = Cytotoxicity against human astrocytes assessed as cell viability at 100 nM by AOPI staining-based fluorescence assay; details: astrocyte, 0.1 µM
How it was run: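 Astroglial cell viability after exposure at 100 nM, assessed by dual green/red fluorescence labeling with AOPI.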

[8] = target: T1, C-C chemokine receptor type 5; assay: Agonist activity at CCR5 in Gqi5 transfected human MOLT4 cells after 15 mins; assay type: cell-based; details: MOLT-4
How it was run: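 Ca2+ mobilization, agonist mode, in CCR5-MOLT-4 cells transfected with chimeric […]. Intracellular Ca2+ flux was read directly, with no agonist challenge.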
Target sequence in this assay (P51681 whole entry, looked up): as the sequence (P51681 whole entry) above

Cc1nnc(C(C)C)n1C1CC2CCC(C1)N2CC[C@H](NC(=O)C1CCC(F)(F)CC1)c1ccc(N)cc1 (some centres undefined)
Ki [1]: 15.3 nM
IC50 [2]: 14.2 nM

O=C1CC[C@@]2(O)[C@H]3Cc4ccc(O)c5c4[C@@]2(CCN3CC2CC2)[C@H]1O5
inhibition (Homo sapiens): inactive

Cc1nnc(C(C)C)n1C1CC2CCC(C1)N2CC[C@H](NC(=O)C1CCC(F)(F)CC1)c1ccc(NC(=O)OC(C)(C)C)cc1 (some centres undefined)
IC50 [2]: 1570 nM

Cc1nnc(C(C)C)n1[C@H]1C[C@H]2CC[C@@H](C1)N2CC[C@H](NC(=O)C1CCC(F)(F)CC1)c1ccccc1
inhibition [3]: Active

CNC(=O)COCC(=O)Nc1ccc([C@H](CCN2C3CCC2CC(n2c(C)nnc2C(C)C)C3)NC(=O)C2CCC(F)(F)CC2)cc1 (some centres undefined)
IC50 [2]: 7910 nM

CNC(=O)COCC(=O)NCCCCCCCNC(=O)COCC(=O)N[C@@H]1CC[C@@]2(O)[C@H]3Cc4ccc(O)c5c4[C@@]2(CCN3CC2CC2)[C@H]1O5
Ki (Mu-type opioid receptor [4]): 9.2 nM
Activity (Mu-type opioid receptor [5]): inactive
IC50 (Mu-type opioid receptor [6]): 37.8 nM

Cc1nnc(C(C)C)n1C1CC2CCC(C1)N2CC[C@H](NC(=O)C1CCC(F)(F)CC1)c1ccc(NC(=O)COCC(=O)NCCCCCCCNC(=O)COCC(=O)N[C@@H]2CC[C@@]3(O)[C@H]4Cc5ccc(O)c6c5[C@@]3(CCN4CC3CC3)[C@H]2O6)cc1 (some centres undefined)
Activity [7]: Non-toxic
Activity (Mu-type opioid receptor [5]): inactive
Activity [8]: inactive

CNC(=O)COCC(=O)NCCCCCCCNC(=O)COCC(=O)Nc1ccc([C@H](CCN2C3CCC2CC(n2c(C)nnc2C(C)C)C3)NC(=O)C2CCC(F)(F)CC2)cc1 (some centres undefined)
Ki [1]: 151 nM
IC50 [2]: 622 nM
